In ChEMBL document CHEMBL1156690, “Synthesis, anti-HIV-1 integrase, and cytotoxic activities of 4-chloro-N-(4-oxopyrimidin-2-yl)-2-mercaptobenzenesulfonamide derivatives” (Eur J Med Chem, 2008):
Blank lines part the entries; values can stand above or below the compound they belong to.

Key:
[1] = target: T1, Human immunodeficiency virus type 1 integrase (Human immunodeficiency virus 1, UniProt Q7ZJM1); experiment: Inhibition of HIV1 integrase 3' processing activity
In short: (§1)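 HIV-1 integrase (200 nM final) preincubated 30 min at 30 °C with inhibitor in buffer (pH 7.2 MOPS, NaCl, HEPES, EDTA, DTT, 10% glycerol, 7.5 mM MnCl₂, 0.1 mg/ml BSA, 2-mercaptoethanol, 10% DMSO). 20 nM 5'-³²P-labeled linear oligonucleotide substrate then added for 1 h. Quenched with formamide loading dye; products resolved on denaturing 20% polyacrylamide/urea gel. IC₅₀ reported for each step.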

[2] = target: T1, Human immunodeficiency virus type 1 integrase; experiment: Inhibition of HIV1 integrase strand transfer activity; in short: as §1
SK-MEL-5 = experiment: Growth inhibition of human SK-MEL-5 cells; type: functional
In short: (§2)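 Run by the US National Cancer Institute in vitro screen against a panel of 53–57 human tumor cell lines. GI₅₀ is defined as the molar concentration inhibiting 50% net cell growth. TGI is the concentration giving total growth inhibition.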

A498 = experiment: Growth inhibition of human A498 cells; type: functional; in short: as §2
Malme-3M = experiment: Growth inhibition of human MALME-3M cells; type: functional; in short: as §2
M14 = experiment: Growth inhibition of human M14 cells; type: functional; in short: as §2
EKVX = experiment: Growth inhibition of human EKVX cells; type: functional; in short: as §2
SF-268 [3] = experiment: (§3) Growth inhibition of human SF268 cells; type: functional; in short: as §2
NCI-H522 = experiment: Growth inhibition of human NCI-H522 cells; type: functional; in short: as §2
SNB-19 = experiment: Growth inhibition of human SNB19 cells; type: functional; in short: as §2
SNB-75 = experiment: Growth inhibition of human SNB75 cells; type: functional; in short: as §2
UACC-62 = experiment: Growth inhibition of human UACC62 cells; type: functional; in short: as §2
SF-268 [4] = experiment: as §3; type: functional; in short: as §2; remark: listed apart in the source
MOLT-4 = experiment: Growth inhibition of human MOLT4 cells; type: functional; in short: as §2
SR = experiment: Growth inhibition of human SR cells; type: functional; in short: as §2
LOX IMVI = experiment: Growth inhibition of human LOX IMVI cells; type: functional; conditions: Homo sapiens, LOX IMVI; in short: as §2
BT-549 = experiment: Growth inhibition of human BT549 cells; type: functional; in short: as §2
T47D = experiment: Growth inhibition of human T47D cells; type: functional; in short: as §2
CCRF-CEM = experiment: Growth inhibition of human CCRF-CEM cells; type: functional; in short: as §2
HOP-62 = experiment: Growth inhibition of human HOP62 cells; type: functional; in short: as §2
HCC 2998 = experiment: Growth inhibition of human HCC2998 cells; type: functional; in short: as §2
KM12 = experiment: Growth inhibition of human KM12 cells; type: functional; in short: as §2
SN12C = experiment: Growth inhibition of human SN12C cells; type: functional; in short: as §2
HCT-116 = experiment: Growth inhibition of human HCT116 cells; type: functional; in short: as §2
NCI-H322M = experiment: Growth inhibition of human NCI-H322M cells; type: functional; in short: as §2

T1 sequence (Q7ZJM1 whole entry): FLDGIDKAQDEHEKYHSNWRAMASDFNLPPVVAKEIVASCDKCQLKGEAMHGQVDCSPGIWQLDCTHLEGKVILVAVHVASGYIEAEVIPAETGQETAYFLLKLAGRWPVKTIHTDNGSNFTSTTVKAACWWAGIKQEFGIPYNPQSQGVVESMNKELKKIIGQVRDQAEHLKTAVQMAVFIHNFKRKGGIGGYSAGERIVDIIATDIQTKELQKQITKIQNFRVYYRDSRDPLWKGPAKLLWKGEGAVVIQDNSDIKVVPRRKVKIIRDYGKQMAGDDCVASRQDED

SMILES: O=C(Nc1ccc(Cl)cc1)c1cc(S(=O)(=O)Nc2nc3ccccc3c(=O)[nH]2)c(SCc2ccccc2)cc1Cl
IC50 [1]: > 100 µM
IC50 [2]: 52 µM

SMILES: O=C(Nc1ccccc1)c1cc(S(=O)(=O)Nc2nc3ccccc3c(=O)[nH]2)c(SCc2ccccc2)cc1Cl
IC50 [1]: 73 µM
IC50 [2]: 36 µM

SMILES: Cc1ccc(NC(=O)c2cc(S(=O)(=O)Nc3nc4ccccc4c(=O)[nH]3)c(SCc3ccccc3)cc2Cl)cc1
IC50 [1]: > 100 µM
IC50 [2]: 77 µM

SMILES: Cc1cc(S(=O)(=O)Nc2nc(=O)c3ccccc3n2C)c(SCc2ccccc2)cc1Cl
IC50 [1]: > 100 µM
IC50 [2]: 90 µM

SMILES: Cc1cc(S(=O)(=O)Nc2nc3scc(C)c3c(=O)n2N)c(S)cc1Cl
IC50 [1]: > 100 µM
IC50 [2]: 81 µM

SMILES: Cc1cc(S(=O)(=O)Nc2nc3ccsc3c(=O)[nH]2)c(SCc2ccccc2)cc1Cl
IC50 [1]: > 100 µM
IC50 [2]: 70 µM

SMILES: Cc1cc(S(=O)(=O)Nc2nc3ccccc3c(=O)n2N)c(S)cc1Cl
IC50 [1]: > 100 µM
IC50 [2]: > 100 µM
GI50 (EKVX): 14.8 µM
TGI (EKVX): 29.2 µM
GI50 (SF-268 [3]): 7.2 µM
TGI (SF-268 [3]): 40.1 µM
GI50 (NCI-H522): 19 µM
TGI (NCI-H522): 50.8 µM
GI50 (SNB-19): 15.7 µM
TGI (SNB-19): 47.2 µM
GI50 (SNB-75): 13.3 µM
TGI (SNB-75): 32.7 µM
GI50 (UACC-62): 19.7 µM
TGI (UACC-62): 49.2 µM

These reach a lower IC50 [1]. Values come first.

IC50 [1]: 69 µM
IC50 [2]: 43 µM
SMILES: Cc1cc(S(=O)(=O)Nc2nc3cscc3c(=O)n2N)c(S)cc1Cl
GI50 (SNB-75): 15 µM
TGI (SNB-75): 58.5 µM
GI50 (SF-268 [4]): 17.7 µM
TGI (SF-268 [4]): 68.1 µM

IC50 [1]: 62 µM
IC50 [2]: 53 µM
GI50 (MOLT-4): 19.4 µM
SMILES: Cc1cc(S(=O)(=O)Nc2nc3ccsc3c(=O)n2Cc2ccco2)c(S)cc1Cl
TGI (MOLT-4): 84.2 µM
GI50 (SR): 9.9 µM
TGI (SR): 29.7 µM

GI50 (SK-MEL-5): 12.5 µM
IC50 [1]: 53 µM
IC50 [2]: 29 µM
GI50 (NCI-H322M): 19.5 µM
GI50 (HCT-116): 19.2 µM
SMILES: Cc1cc(S(=O)(=O)Nc2nc3ccsc3c(=O)n2Cc2ccccc2)c(S)cc1Cl
TGI (SK-MEL-5): 34.2 µM
GI50 (A498): 14.2 µM
TGI (A498): 49.3 µM
GI50 (Malme-3M): 19.9 µM
TGI (Malme-3M): 56.1 µM
GI50 (M14): 19.8 µM
TGI (M14): 49.6 µM
GI50 (UACC-62): 19.5 µM
TGI (UACC-62): 44.4 µM
GI50 (HOP-62): 19.7 µM
TGI (HOP-62): 46.6 µM
TGI (NCI-H322M): 48.8 µM
GI50 (KM12): 19.9 µM
TGI (KM12): 48.2 µM
TGI (HCT-116): 37.7 µM

IC50 [1]: 22 µM
IC50 [2]: 4 µM
SMILES: Cc1cc(S(=O)(=O)Nc2nc3cc(C(C)(C)C)sc3c(=O)n2Cc2ccccc2)c(S)cc1Cl

GI50 (SK-MEL-5): > 100 µM
IC50 [1]: 8 µM
IC50 [2]: 6 µM
GI50 (NCI-H522): > 100 µM
GI50 (MOLT-4): > 100 µM
GI50 (BT-549): > 100 µM
GI50 (T47D): > 100 µM
GI50 (CCRF-CEM): > 100 µM
GI50 (NCI-H322M): > 100 µM
GI50 (HCC 2998): > 100 µM
GI50 (HCT-116): > 100 µM
SMILES: Cc1cc(S(=O)(=O)Nc2nc3cc(-c4ccsc4)sc3c(=O)n2Cc2ccco2)c(S)cc1Cl
GI50 (A498): > 100 µM
GI50 (Malme-3M): > 100 µM
GI50 (M14): > 100 µM
GI50 (EKVX): > 100 µM
GI50 (SF-268 [3]): > 100 µM
GI50 (SNB-19): > 100 µM
GI50 (SNB-75): > 100 µM
GI50 (UACC-62): > 100 µM
GI50 (SF-268 [4]): > 100 µM
GI50 (SR): > 100 µM
GI50 (LOX IMVI): > 100 µM
GI50 (HOP-62): > 100 µM
GI50 (KM12): > 100 µM
GI50 (SN12C): > 100 µM

GI50 (SK-MEL-5): > 100 µM
IC50 [1]: 6 µM
IC50 [2]: 4 µM
GI50 (NCI-H522): > 100 µM
GI50 (MOLT-4): > 100 µM
GI50 (BT-549): > 100 µM
GI50 (T47D): > 100 µM
GI50 (CCRF-CEM): > 100 µM
GI50 (HCC 2998): > 100 µM
GI50 (HCT-116): > 100 µM
SMILES: Cc1cc(S(=O)(=O)Nc2nc3cc(-c4ccc(Cl)cc4)sc3c(=O)n2Cc2ccccc2)c(S)cc1Cl
GI50 (A498): > 100 µM
GI50 (Malme-3M): > 100 µM
GI50 (M14): > 100 µM
GI50 (EKVX): > 100 µM
GI50 (SF-268 [3]): > 100 µM
GI50 (SNB-19): > 100 µM
GI50 (SNB-75): > 100 µM
GI50 (UACC-62): > 100 µM
GI50 (SF-268 [4]): > 100 µM
GI50 (SR): > 100 µM
GI50 (LOX IMVI): > 100 µM
GI50 (HOP-62): > 100 µM
GI50 (KM12): > 100 µM
GI50 (SN12C): > 100 µM
